Columns and labels:
Rattus norvegicus [1] = experiment: Acute toxicity in po dosed rat assessed as death after 1 week; format: organism-based; settings: in vivo, 168 h
In short: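 Rats fasted 16 h, six per group, given various oral doses; deaths recorded daily over 1 week of observation after treatment.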

Rattus norvegicus [2] = experiment: Antiamnesic activity against scopolamine-induced memory loss in Wistar rat assessed as number of mistake done at 0.1 mg/kg, ip measured for 15 mins by passive avoidance step-down task test; format: functional; settings: route intraperitoneal
In short: (§1)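 Male Wistar rats (200-250 g), scopolamine 0.4 mg/kg ip to induce memory loss; test compound 0.1 mg/kg ip given together with scopolamine. Passive avoidance step-down task run in a rodent memory evaluator. Read-outs: basal latency (s) to reach the shock-free zone over trials I-III, memory latency (s) and number of mistakes, given as mean ± S.E.M.; p < 0.005 taken as significant.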

[3] = target: T1, Muscarinic acetylcholine receptor M1 (Rattus norvegicus, UniProt P08482); experiment: Displacement of [3H]QNB from muscarinic M1 receptor in Wistar rat brain cortex membrane after 2 hrs by liquid scintillation counting; format: cell membranes
T1 sequence (P08482 whole entry): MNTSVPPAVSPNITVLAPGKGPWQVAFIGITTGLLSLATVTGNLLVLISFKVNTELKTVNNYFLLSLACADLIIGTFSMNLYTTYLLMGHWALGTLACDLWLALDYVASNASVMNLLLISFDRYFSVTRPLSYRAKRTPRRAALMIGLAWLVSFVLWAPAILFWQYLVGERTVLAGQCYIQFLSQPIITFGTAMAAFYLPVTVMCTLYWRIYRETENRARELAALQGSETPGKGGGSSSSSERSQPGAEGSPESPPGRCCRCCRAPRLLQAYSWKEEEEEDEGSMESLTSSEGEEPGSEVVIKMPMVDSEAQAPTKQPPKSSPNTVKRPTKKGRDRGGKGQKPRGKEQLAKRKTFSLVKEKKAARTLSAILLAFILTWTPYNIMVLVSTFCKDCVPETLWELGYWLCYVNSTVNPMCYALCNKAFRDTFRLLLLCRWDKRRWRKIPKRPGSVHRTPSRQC

Rattus norvegicus [4] = experiment: Antiamnesic activity against scopolamine-induced memory loss in Wistar rat assessed as time taken to reach shock free zone at 0.1 mg/kg, ip measured for 15 mins by passive avoidance step-down task test; format: functional; parameters: unit not given beside the values; settings: route intraperitoneal; in short: as §1
Rattus norvegicus [5] = experiment: Effect on scopolamine-induced memory loss and learning impairment in Wistar rat assessed as transfer latency at 0.1 mg/kg, ip after 30 mins by elevated plus maze test; format: functional; parameters: unit not given beside the values; settings: route intraperitoneal
In short: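 Male Wistar rats on an elevated plus maze. Scopolamine 0.4 mg/kg ip; test compound 0.1 mg/kg ip given together with scopolamine 30 min before exploration; controls received distilled water. On day 1 each rat explored the maze for 90 s. Transfer latency was measured on day 1 (TL1, learning) and on day 2 in the same animals (TL2, memory), and the average was reported.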

Rattus norvegicus [6] = experiment: Antiamnesic activity against scopolamine-induced memory loss in Wistar rat assessed as latency time at 0.1 mg/kg, ip measured for 15 mins by passive avoidance step-down task test; format: functional; parameters: unit not given beside the values; settings: route intraperitoneal; in short: as §1

Row | SMILES | Activity (Rattus norvegicus [1]) | Activity (Rattus norvegicus [2]) | IC50 [3] [µM] | Ki [3] [µM] | Activity (Rattus norvegicus [4]) | Activity (Rattus norvegicus [5]) | Activity (Rattus norvegicus [6])
1 | CCN1C(=O)CSC1C1=CCCN(C)C1 (stereo unspecified) | Non-toxic | 21 | 670 | 230 | 4 | 45 | 2
2 | CN1CCC=C(C2SCC(=O)N2c2cccc(O)c2)C1 (stereo unspecified) | Non-toxic | 23 | 563 | 102 | 6 | 22 | 3
3 | CN1CCC=C(C2SCC(=O)N2c2ccc(Cl)cc2)C1 (stereo unspecified) | Non-toxic | 28 | 653 | 200 | 3 | 42 | 3
4 | CCCCN1C(=O)CSC1C1=CCCN(C)C1 (stereo unspecified) | Non-toxic | 12 | 68 | 32 | 5 | 17 | 4
5 | CN1CCC=C(C2SCC(=O)N2Cc2ccccc2)C1 (stereo unspecified) | Non-toxic | 30 | 789 | 149 | 7 | 19 | 4
6 | CN1CCC=C(C2SCC(=O)N2c2ccc(Nc3ccccc3)cc2)C1 (stereo unspecified) | Non-toxic | 16 | 48 | 19 | 5 | 14 | 3
7 | CN1CCC=C(C2SCC(=O)N2c2ccc([N+](=O)[O-])cc2)C1 (stereo unspecified) | Non-toxic | 25 | 158 | 43 | 7 | 21 | 4
8 | Cc1ccc(N2C(=O)CSC2C2=CCCN(C)C2)c([N+](=O)[O-])c1 (stereo unspecified) | Non-toxic | 25 | 626 | 125 | 5 | 40 | 3
9 | CC(C)N1C(=O)CSC1C1=CCCN(C)C1 (stereo unspecified) | Non-toxic | 30 | 579 | 97 | 8 | 35 | 3
10 | CN1CCC=C(C2SCC(=O)N2c2ccc(C(=O)O)cc2)C1 (stereo unspecified) | Non-toxic | 14 | 74 | 37 | 6 | 18 | 4
11 | CN1CCC=C(C2SCC(=O)N2c2ccc(Br)cc2)C1 (stereo unspecified) | Non-toxic | 29 | 536 | 122 | 7 | 38 | 3
12 | CCCCCCN1C(=O)CSC1C1=CCCN(C)C1 (stereo unspecified) | Non-toxic | 21 | 632 | 110 | 7 | 30 | 4
13 | CN1CCC=C(C2SCC(=O)N2c2ccccc2)C1 (stereo unspecified) | Non-toxic | 32 | 886 | 105 | 8 | 44 | 4

From ChEMBL document CHEMBL1155208 (Eur J Med Chem, 2009)
